Experimental data taken from ChEMBL document CHEMBL4406863, “Effective Virtual Screening Strategy toward heme-containing proteins: Identification of novel IDO1 inhibitors” (Eur J Med Chem, 2019).
Calls of active or inactive are those of the source. The calls are words filed in the database; no cut-off is given here.

Legend:
[1] = tested on: CT26; test: Antitumor activity against mouse CT26 cells xenografted in immunodeficient BALB/c nude mouse assessed as reduction in tumour growth at 25 mg/kg, ip administered every two days for 17 days and measured at day 17 by vernier caliper method; format: functional, organism-based
[2] = target: Indoleamine 2,3-dioxygenase 1 (Homo sapiens, UniProt P14902); test: Inhibition of IDO1 in IFN-gamma stimulated human HeLa cells assessed as reduction in kynurenine production using L-tryptophan as substrate incubated for 24 hrs; format: cell-based
[3] = Cytotoxicity against human HeLa cells assessed as survival rate at 30 uM incubated for 24 hrs by MTT assay relative to control; format: cell-based; conditions: read-out: Activity
[4] = target: Tryptophan 2,3-dioxygenase (Homo sapiens) (UniProt P48775); test: Inhibition of IFN-gamma-induced human TDO2 transfected in HeLa cells at 10 times IDO1 IC50 concentration using L-tryptophan as substrate incubated for 24 hrs relative to control; format: cell-based
In short: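 HeLa cells transfected for 24 h with a human TDO2 plasmid, then reseeded at 5 × 10^3/well. After 6 h, IFN-γ and compounds added in medium with […] for 24 h. Supernatant treated with 6.1 N TCA at 50 °C for 30 min and centrifuged; kynurenine read with p-dimethylaminobenzaldehyde at 480 nm.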

[5] = tested on: HeLa; test: Effect on IDO1 expression in IFN-gamma-stimulated human HeLa cells at 3 times IDO1 IC50 for 24 hrs by western blot analysis; format: functional, cell-based
In short: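 HeLa cells (2 × 10^5/well) exposed to human IFN-γ 100 ng/mL with or without compound for 24 h. Lysis in 50 mM Tris-HCl pH 8.0 with detergents and protease inhibitors, then 10% SDS-PAGE and PVDF transfer. Membrane blocked with 5% milk and probed with anti-IDO antibody and HRP secondary; band intensity quantified.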

Chain of Tryptophan 2,3-dioxygenase (Homo sapiens) (P48775 whole entry, looked up): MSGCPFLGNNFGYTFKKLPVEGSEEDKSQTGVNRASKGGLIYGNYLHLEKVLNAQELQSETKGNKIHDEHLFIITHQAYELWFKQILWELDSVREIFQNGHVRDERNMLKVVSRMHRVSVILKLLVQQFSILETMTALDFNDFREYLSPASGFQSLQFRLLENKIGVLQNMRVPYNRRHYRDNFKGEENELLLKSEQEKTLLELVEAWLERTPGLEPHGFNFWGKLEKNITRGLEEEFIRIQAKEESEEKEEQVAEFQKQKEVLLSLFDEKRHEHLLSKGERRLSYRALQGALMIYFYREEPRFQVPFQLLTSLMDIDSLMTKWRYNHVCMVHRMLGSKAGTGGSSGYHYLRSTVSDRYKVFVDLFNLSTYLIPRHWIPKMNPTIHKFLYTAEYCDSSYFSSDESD
Chain of Indoleamine 2,3-dioxygenase 1 (P14902 whole entry): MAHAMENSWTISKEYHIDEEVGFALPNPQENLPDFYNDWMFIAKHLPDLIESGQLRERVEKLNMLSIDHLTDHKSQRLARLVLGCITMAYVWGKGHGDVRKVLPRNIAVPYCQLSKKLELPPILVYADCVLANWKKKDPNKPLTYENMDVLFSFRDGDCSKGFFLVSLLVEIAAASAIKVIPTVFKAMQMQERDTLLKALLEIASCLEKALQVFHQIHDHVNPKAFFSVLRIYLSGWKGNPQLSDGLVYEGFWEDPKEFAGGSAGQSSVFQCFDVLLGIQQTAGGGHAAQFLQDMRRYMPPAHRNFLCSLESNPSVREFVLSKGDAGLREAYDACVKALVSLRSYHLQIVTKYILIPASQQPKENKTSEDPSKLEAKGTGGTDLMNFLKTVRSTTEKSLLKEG

Compound | IC50 [2] [µM] | viability at 24 h, 30 µM [3] [%] | further results
O=c1[nH]cc(F)c(=O)[nH]1 | – | – | Activity [1]: Active
COc1ccc(NC(=O)Cn2cnc3scc(-c4ccc(OC)c(OC)c4)c3c2=O)cc1 | 5.6 | 101 | –
O=C(Cn1cnc2scc(-c3ccc(Cl)cc3)c2c1=O)NCc1ccco1 | 12.4 | 108 | –
Oc1ccc2ccccc2c1/C=N/Nc1nccs1 | > 30 | 99 | –
OC(CC1c2ccccc2-c2cncn21)C1CCCCC1 (stereo not drawn) | – | – | inhibition [4]: < 20%
Cc1ccc(C2=Nn3c(CNc4ccc(F)cc4)nnc3SC2)cc1 | – | 110 | –
Fc1ccc(C2=Nn3c(CNc4ccc5c(c4)OCO5)nnc3SC2)cc1 | – | 100 | –
Cc1nc2ccccc2n1Cc1nnc2n1N=C(c1ccc(Cl)cc1)CS2 | – | 85 | –
COc1ccc(CC(=O)N/N=C/c2c(O)ccc3ccccc23)cc1 | > 30 | 91 | –
COc1ccccc1N(CC(=O)N/N=C/c1c(O)ccc2ccccc12)S(C)(=O)=O | > 30 | 89 | –
COc1ccccc1NCC(=O)N/N=C/c1c(O)ccc2ccccc12 | 8.6 | 114 | –
O=C(Cc1ccccc1)N/N=C/c1c(O)ccc2cc([N+](=O)[O-])ccc12 | 4.8 | 108 | inhibition [4]: < 20%; Activity [5]: inactive
O=C(N/N=C/c1c(O)ccc2ccccc12)C(=O)Nc1cccc(C(F)(F)F)c1 | – | 59 | –
NS(=O)(=O)c1ccc(NC(=O)Cn2cnc3scc(-c4ccco4)c3c2=O)cc1 | – | 77 | –
Cc1ccc(-c2csc3ncn(CC(=O)Nc4cccc5ccccc45)c(=O)c23)cc1 | 20.1 | 99 | –
c1ccc(C2=Nn3c(CN4CCc5ccccc54)nnc3SC2)cc1 | > 30 | 98 | –
Cc1ccccc1NC(=O)c1cc2ccccc2c(/C=N/Nc2nc3ccccc3s2)c1O | – | 101 | –
CCC(Nc1ccc(Cl)cc1C)C(=O)N/N=C/c1ccccc1O (stereo not drawn) | – | – | inhibition [4]: < 20%; Activity [5]: inactive
CN(C)c1ccc(/C=C(/NC(=O)c2ccccc2Cl)C(=O)N/N=C/c2c(O)ccc3ccccc23)cc1 | – | 66 | –
O=C(Cn1cnc2scc(-c3ccccc3)c2c1=O)NC(=O)Nc1ccccc1 | > 30 | 85 | –
